The source of these data is PMC4235008 (Neoplasia (New York, N.Y.), 2014).

The test system of the series is PC3 xenografts. Put plainly: PET imaging of PC3 xenografted Nu/Nu mice. The series is classed as in vivo, mouse. The settings on record: 15 MBq injected, 20-minute scan. In short, it runs like this:
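Male Nu/Nu mice (4–6 weeks old) got s.c. PC3 cells (1 × 10^6 in PBS, shoulders) or LNCaP cells (2.5 × 10^6 in PBS/Matrigel 1:1, hips). Tumors grew ≥4 weeks to ≥5 mm. Under isoflurane, mice received i.v. 3.7–7.4 MBq 64Cu peptide or 15 MBq [18F]-FDG, on a heated bed. Scans ran 20 min on small-animal PET with 3D MLEM reconstruction. ROI activity was expressed per cm³ as % injected dose.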

`OC[C@H]1OC(O)[C@H]([18F])[C@@H](O)[C@@H]1O` (stereo partly drawn) [[^18F]-FDG, [^18F]-fluoro-2-deoxy-D-glucose]: the “PC3 tumor [18F]-FDG uptake (PET)” value is given as “faultless”.
